Assays:
Kidney [1] = experiment: Drug uptake in ICR mouse kidney at 370 kBq/100 ul, iv at 30 mins by gamma-counting analysis; format: ADME, organism-based; settings: in vivo, 0.5 h
In short: (§1)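 Male ICR mice (5 weeks, about 20 g) got 18F tracer in saline (370 KBq per 100 μL) via tail vein; n = 5 per time point, killed at 2, 10, 30, 60 min. Organs weighed and γ-counted; percent dose per gram wet tissue from comparison with diluted injectate aliquots.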

Stomach [2] = experiment: Drug uptake in ICR mouse stomach assessed per organ at 370 kBq/100 ul, iv at 2 mins by gamma-counting analysis; format: ADME, organism-based; settings: in vivo
In short: (§2)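 Male ICR mice (5 weeks, about 20 g) got 18F tracer in saline (370 KBq per 100 μL) via tail vein; n = 5 per time point, killed at 2, 10, 30, 60 min. Organs removed and γ-counted against diluted injectate; expressed as % injected dose per organ.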

Lung [3] = experiment: Drug uptake in ICR mouse lung at 370 kBq/100 ul, iv at 60 mins by gamma-counting analysis; format: ADME, organism-based; settings: in vivo, 1 h; in short: as §1
Kidney [4] = experiment: Drug uptake in ICR mouse kidney at 370 kBq/100 ul, iv at 2 mins by gamma-counting analysis; format: ADME, organism-based; settings: in vivo; in short: as §1
Stomach [5] = experiment: Drug uptake in ICR mouse stomach assessed per organ at 370 kBq/100 ul, iv at 60 mins by gamma-counting analysis; format: ADME, organism-based; settings: in vivo, 1 h
In short: (§3)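 Normal male ICR mice (5 weeks, about 20 g) received the ¹⁸F tracer in saline (370 KBq per 100 μL) by tail-vein injection. Groups of n = 5 were killed at 2, 10, 30 and 60 min. Organs were removed, weighed and γ-counted against diluted aliquots of the injectate, giving % dose per gram. Stomach and intestine were expressed per organ. The brain ratio is 2 min/60 min uptake. Values are mean ± SD.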

Blood [6] = experiment: Drug uptake in ICR mouse blood at 370 kBq/100 ul, iv at 30 mins by gamma-counting analysis; format: ADME, organism-based; settings: in vivo, 0.5 h; in short: as §1
Kidney [7] = experiment: Drug uptake in ICR mouse kidney at 370 kBq/100 ul, iv at 60 mins by gamma-counting analysis; format: ADME, organism-based; settings: in vivo, 1 h; in short: as §1
Heart [8] = experiment: Drug uptake in ICR mouse heart at 370 kBq/100 ul, iv at 60 mins by gamma-counting analysis; format: ADME, organism-based; settings: in vivo, 1 h; in short: as §1
Intestine [9] = experiment: Drug uptake in ICR mouse intestine assessed per organ at 370 kBq/100 ul, iv at 30 mins by gamma-counting analysis; format: ADME, organism-based; settings: in vivo, 0.5 h; in short: as §2
Heart [10] = experiment: Drug uptake in ICR mouse heart at 370 kBq/100 ul, iv at 10 mins by gamma-counting analysis; format: ADME, organism-based; settings: in vivo; in short: as §1
Blood [11] = experiment: Drug uptake in ICR mouse blood at 370 kBq/100 ul, iv at 10 mins by gamma-counting analysis; format: ADME, organism-based; settings: in vivo; in short: as §1
Spleen [12] = experiment: Drug uptake in ICR mouse spleen at 370 kBq/100 ul, iv at 2 mins by gamma-counting analysis; format: ADME, organism-based; settings: in vivo; in short: as §1
Kidney [13] = experiment: Drug uptake in ICR mouse kidney at 370 kBq/100 ul, iv at 10 mins by gamma-counting analysis; format: ADME, organism-based; settings: in vivo; in short: as §1
Bone [14] = experiment: Drug uptake in ICR mouse bone at 370 kBq/100 ul, iv at 10 mins by gamma-counting analysis; format: ADME, organism-based, Bone element; settings: in vivo; in short: as §1
Brain [15] = experiment: Ratio of drug uptake in brain at 2 mins to drug uptake in brain at 60 mins in ICR mouse at 370 KBq/100 ul, iv; format: ADME, organism-based; settings: in vivo; in short: as §3
Liver [16] = experiment: Drug uptake in ICR mouse liver at 370 kBq/100 ul, iv at 2 mins by gamma-counting analysis; format: ADME, organism-based; settings: in vivo; in short: as §1
Liver [17] = experiment: Drug uptake in ICR mouse liver at 370 kBq/100 ul, iv at 10 mins by gamma-counting analysis; format: ADME, organism-based; settings: in vivo; in short: as §1
Brain [18] = experiment: Drug uptake in ICR mouse brain at 370 kBq/100 ul, iv at 10 mins by gamma-counting analysis; format: ADME, organism-based; settings: in vivo; in short: as §1
Stomach [19] = experiment: Drug uptake in ICR mouse stomach assessed per organ at 370 kBq/100 ul, iv at 10 mins by gamma-counting analysis; format: ADME, organism-based; settings: in vivo; in short: as §2
Liver [20] = experiment: Drug uptake in ICR mouse liver at 370 kBq/100 ul, iv at 30 mins by gamma-counting analysis; format: ADME, organism-based; settings: in vivo, 0.5 h; in short: as §1
Lung [21] = experiment: Drug uptake in ICR mouse lung at 370 kBq/100 ul, iv at 30 mins by gamma-counting analysis; format: ADME, organism-based; settings: in vivo, 0.5 h; in short: as §1
Brain [22] = experiment: Drug uptake in wild type C57BL6 mouse brain at 370 KBq/100 ul after 1 hr by autoradiographic analysis; format: ADME, tissue-based; settings: in vitro
In short: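 Paraffin brain sections from 12-month-old male control C57BL6 mice were deparaffinized through xylene and graded ethanol, then held in PBS (0.2 M, pH 7.4) for 30 min. They were incubated with the ¹⁸F tracer (370 KBq per 100 μL) for 1 h at room temperature. Sections were washed in 40% EtOH, rinsed with water for 1 min, dried, and exposed to a phosphor plate for 2 h. The same sections were then stained with thioflavin S.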

Spleen [23] = experiment: Drug uptake in ICR mouse spleen at 370 kBq/100 ul, iv at 30 mins by gamma-counting analysis; format: ADME, organism-based; settings: in vivo, 0.5 h; in short: as §1
[24] = n-Octanol-PBS buffer partition coefficient, log D of the compound at 1.5 MBq after 3 mins at pH 7.4; format: physicochemical
In short: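 The tracer was partitioned between n-octanol and PBS by vortexing for 3 min at room temperature, then centrifuged for 5 min at 3000 rpm. Samples of the octanol (50 μL) and aqueous (500 μL) layers were counted. log D is the log of the octanol/PBS counts-per-gram ratio. The octanol layer was repartitioned until values were consistent. Measured in triplicate and repeated three times.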

Spleen [25] = experiment: Drug uptake in ICR mouse spleen at 370 kBq/100 ul, iv at 10 mins by gamma-counting analysis; format: ADME, organism-based; settings: in vivo; in short: as §1
Intestine [26] = experiment: Drug uptake in ICR mouse intestine assessed per organ at 370 kBq/100 ul, iv at 2 mins by gamma-counting analysis; format: ADME, organism-based; settings: in vivo; in short: as §2
[27] = Displacement of [125I]-IMPY from amyloid beta (1 to 42) fibrils after 2 hrs by gamma-counting analysis
In short: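 Competition binding with aggregated Aβ1-42 fibrils and [125I]IMPY (60000−100000 cpm/100 μL) in 0.05% BSA (1 mL total); inhibitors 10⁻⁴−10^−8.5 M in ethanol. Incubated 37 °C for 2 h, then GF/B vacuum filtration with PBS (0.02 M, pH 7.4) washes and γ counting. Three repeats; IC50 converted to Ki by Cheng−Prusoff.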

Lung [28] = experiment: Drug uptake in ICR mouse lung at 370 kBq/100 ul, iv at 2 mins by gamma-counting analysis; format: ADME, organism-based; settings: in vivo; in short: as §1
Heart [29] = experiment: Drug uptake in ICR mouse heart at 370 kBq/100 ul, iv at 2 mins by gamma-counting analysis; format: ADME, organism-based; settings: in vivo; in short: as §1
Blood [30] = experiment: Drug uptake in ICR mouse blood at 370 kBq/100 ul, iv at 60 mins by gamma-counting analysis; format: ADME, organism-based; settings: in vivo, 1 h; in short: as §1
Stomach [31] = experiment: Drug uptake in ICR mouse stomach assessed per organ at 370 kBq/100 ul, iv at 30 mins by gamma-counting analysis; format: ADME, organism-based; settings: in vivo, 0.5 h; in short: as §2
Brain [32] = experiment: Drug uptake in ICR mouse brain at 370 kBq/100 ul, iv at 30 mins by gamma-counting analysis; format: ADME, organism-based; settings: in vivo, 0.5 h; in short: as §1
Brain [33] = experiment: Drug uptake in ICR mouse brain at 370 kBq/100 ul, iv at 2 mins by gamma-counting analysis; format: ADME, organism-based; settings: in vivo; in short: as §1
Liver [34] = experiment: Drug uptake in ICR mouse liver at 370 kBq/100 ul, iv at 60 mins by gamma-counting analysis; format: ADME, organism-based; settings: in vivo, 1 h; in short: as §1
Bone [35] = experiment: Drug uptake in ICR mouse bone at 370 kBq/100 ul, iv at 30 mins by gamma-counting analysis; format: ADME, organism-based, Bone element; settings: in vivo, 0.5 h; in short: as §1
Intestine [36] = experiment: Drug uptake in ICR mouse intestine assessed per organ at 370 kBq/100 ul, iv at 60 mins by gamma-counting analysis; format: ADME, organism-based; settings: in vivo, 1 h; in short: as §2
Blood [37] = experiment: Drug uptake in ICR mouse blood at 370 kBq/100 ul, iv at 2 mins by gamma-counting analysis; format: ADME, organism-based; settings: in vivo; in short: as §1
Spleen [38] = experiment: Drug uptake in ICR mouse spleen at 370 kBq/100 ul, iv at 60 mins by gamma-counting analysis; format: ADME, organism-based; settings: in vivo, 1 h; in short: as §1
Intestine [39] = experiment: Drug uptake in ICR mouse intestine assessed per organ at 370 kBq/100 ul, iv at 10 mins by gamma-counting analysis; format: ADME, organism-based; settings: in vivo; in short: as §2
Heart [40] = experiment: Drug uptake in ICR mouse heart at 370 kBq/100 ul, iv at 30 mins by gamma-counting analysis; format: ADME, organism-based; settings: in vivo, 0.5 h; in short: as §1
Bone [41] = experiment: Drug uptake in ICR mouse bone at 370 kBq/100 ul, iv at 60 mins by gamma-counting analysis; format: ADME, organism-based, Bone element; settings: in vivo, 1 h; in short: as §1
Brain [42] = experiment: Drug uptake in ICR mouse brain at 370 kBq/100 ul, iv at 60 mins by gamma-counting analysis; format: ADME, organism-based; settings: in vivo, 1 h; in short: as §1
Bone [43] = experiment: Drug uptake in ICR mouse bone at 370 kBq/100 ul, iv at 2 mins by gamma-counting analysis; format: ADME, organism-based, Bone element; settings: in vivo; in short: as §1
Lung [44] = experiment: Drug uptake in ICR mouse lung at 370 kBq/100 ul, iv at 10 mins by gamma-counting analysis; format: ADME, organism-based; settings: in vivo; in short: as §1

Which results are given for `CN(C)c1ccc(-c2nc3cc(OCCOCCOCC[18F])ccc3o2)cn1`?
Drug uptake (Kidney [1]): 4.2 % ID/g; Drug uptake (Stomach [2]): 2.66 %ID; Drug uptake (Lung [3]): 1.87 % ID/g; Drug uptake (Kidney [4]): 8.27 % ID/g; Drug uptake (Stomach [5]): 6.45 %ID; Drug uptake (Blood [6]): 2.74 % ID/g; Drug uptake (Kidney [7]): 3.21 % ID/g; Drug uptake (Heart [8]): 2.73 % ID/g; Drug uptake (Intestine [9]): 28.15 %ID; Drug uptake (Heart [10]): 3.51 % ID/g; Drug uptake (Blood [11]): 3.05 % ID/g; Drug uptake (Spleen [12]): 3 % ID/g; Drug uptake (Kidney [13]): 5.14 % ID/g; Drug uptake (Bone [14]): 2.7 % ID/g; Ratio (Brain [15]): 2.08; Drug uptake (Liver [16]): 13.25 % ID/g; Drug uptake (Liver [17]): 5.41 % ID/g; Drug uptake (Brain [18]): 1.97 % ID/g; Drug uptake (Stomach [19]): 5.1 %ID; Drug uptake (Liver [20]): 7.24 % ID/g; Drug uptake (Lung [21]): 2.64 % ID/g; Drug uptake (Brain [22]): Not Active; Drug uptake (Spleen [23]): 2.41 % ID/g; logD at 0.05 h [24]: 3.26; Drug uptake (Spleen [25]): 2.69 % ID/g; Drug uptake (Intestine [26]): 8.13 %ID; Ki [27]: 9.9 nM; Drug uptake (Lung [28]): 3.03 % ID/g; Drug uptake (Heart [29]): 5.24 % ID/g; Drug uptake (Blood [30]): 2.87 % ID/g; Drug uptake (Stomach [31]): 9.26 %ID; Drug uptake (Brain [32]): 1.85 % ID/g; Drug uptake (Brain [33]): 3.79 % ID/g; Drug uptake (Liver [34]): 3.46 % ID/g; Drug uptake (Bone [35]): 4.71 % ID/g; Drug uptake (Intestine [36]): 28.54 %ID; Drug uptake (Blood [37]): 5.47 % ID/g; Drug uptake (Spleen [38]): 2.34 % ID/g; Drug uptake (Intestine [39]): 14.45 %ID; Drug uptake (Heart [40]): 2.97 % ID/g; Drug uptake (Bone [41]): 6.39 % ID/g; Drug uptake (Brain [42]): 1.82 % ID/g; Drug uptake (Bone [43]): 1.79 % ID/g; Drug uptake (Lung [44]): 2.34 % ID/g
